Among the data in ChEMBL document CHEMBL1132490, “Improving the nicotinic pharmacophore with a series of (Isoxazole)methylene-1-azacyclic compounds: synthesis, structure-activity relationship, and molecular modeling” (J Med Chem, 1999) are IC50 values, retold here.

In assay [1] the target is Muscarinic acetylcholine receptor. Kind of assay: In vitro displacement of [3H]oxotremorine-M from muscarinic acetylcholine receptor in rat brain cortex. In kind it is tissue-based. For orientation: In a radioligand displacement assay an active substance lowers the binding of a labelled ligand.
The target in assay [2] is Neuronal acetylcholine receptor. Kind of assay: In vitro displacement of [3H]methylcarbamylcholine from nicotinic acetylcholine receptor in rat brain cortex. Type of assay: tissue-based. The method in brief:
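Male Mol:WIST rat cerebral cortex (fresh or frozen), homogenised in 50 mM Tris-HCl pH 7.4 with 120 mM NaCl, 5 mM KCl, 2 mM CaCl2, 1 mM MgCl2, spun 40000g 10 min; pellet resuspended. Incubated with [3H]MCC (2 nM final) and test salt, 60 min at 0 °C; GF/B filtration (0.5% PEI), scintillation counting. IC50 by nonlinear regression.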

Where only a bound is given, the exact number is not on record here.

Usually IC50 stands for the concentration that gives 50% inhibition. Read a high IC50 as a need for much substance.

With `Cc1cc(/C=C2\CCN(C)C2)on1`, the values for the IC50 in assay [1] and in assay [2] were 15700 nM and more than 1000 nM, respectively.

Turning to `CCCc1cc(/C=C2\CN3CCC2CC3)on1`, the IC50 in assay [1] stood at 852 nM; in assay [2], 167 nM.

For the compound `COCc1cc(/C=C2\CN3CCC2CC3)on1`, the results for the IC50 in assay [1] and in assay [2] were 1470 nM and 218 nM, respectively.

Regarding `Cc1cc(/C=C2\CCCNC2)on1`, the IC50 in assay [1] is 6950 nM; in assay [2] it was more than 1000 nM.

For `Cc1cc(/C=C2\CN3CCCC2C3)on1` (configuration not stated), the IC50 in assay [1] was 898 nM; in assay [2], 130 nM.

Take `Cc1cc(/C=C2/CN3CCC2CC3)on1`: the IC50 in assay [1] was 1810 nM; in assay [2], 504 nM.

In the case of `CCCc1cc(/C=C2/CN3CCC2CC3)on1`, the IC50 in assay [1] was 1930 nM; in assay [2], more than 1000 nM.

With `Cc1cc(/C=C2\CN3CCC2CC3)on1`, the IC50 came to 658 nM in assay [1] and 3.9 nM in assay [2].

As to `C/C(=C1/CN2CCC1CC2)c1cc(C)no1`, the figures for the IC50 in assay [1] and in assay [2] were 2263 nM and 715 nM, respectively.

Regarding `Clc1ccc(C2CC3CCC2N3)cn1` (racemic) [EPIBATIDINE], the IC50 in assay [1] is given as more than 1 nM.

For `CCc1cc(/C=C2\CN3CCC2CC3)on1`, the IC50 in assay [1] is 566 nM; in assay [2], 100 nM.

In the case of `COCc1cc(/C=C2/CN3CCC2CC3)on1`, the IC50 is 4000 nM in assay [1] and more than 1000 nM in assay [2].

Take `Cc1cc(/C(F)=C2\CN3CCC2CC3)on1`: the IC50 is 1450 nM in assay [1] and 255 nM in assay [2].

For the compound `Cc1noc(/C=C2/CN3CCC2CC3)c1C`, the IC50 in assay [1] was 373 nM; in assay [2], more than 1000 nM.

For the compound `Cc1cc(/C=C2\CCCN(C)C2)on1`, the IC50 was 9540 nM in assay [1] and more than 1000 nM in assay [2].

With `Cc1cc(/C=C2/CN3CCC2C3)on1` (configuration not stated), the results for the IC50 in assay [1] and in assay [2] were 1020 nM and 23 nM, respectively.

Take `CC(C)c1cc(/C=C2\CN3CCC2CC3)on1`: the IC50 came to 911 nM in assay [1] and 107 nM in assay [2].

For `Cc1cc(/C=C2/CCN(C)C2)on1`, the IC50 in assay [1] amounted to 4420 nM; in assay [2], 783 nM.

Consider `CC(C)c1cc(/C=C2/CN3CCC2CC3)on1`, for which the IC50 in assay [1] was 2280 nM; in assay [2], more than 1000 nM.

For the compound `Cc1cc(/C=C2/CCCNC2)on1`, the IC50 in assay [1] stood at 7220 nM; in assay [2] it was 87 nM.

Take `Cc1cc(/C=C2\CN3CCC2C3)on1` (configuration not stated): the IC50 in assay [1] amounted to 276 nM; in assay [2] it was 29 nM.

Take `Cc1cc(/C=C2/CCNC2)on1`: the figures for the IC50 in assay [1] and in assay [2] were 3290 nM and more than 1000 nM, respectively.

`Cc1cnoc1/C=C1\CN2CCC1CC2`: the results for the IC50 in assay [1] and in assay [2] were 418 nM and 3.2 nM, respectively.

`Cc1cc(C=C2CNC2)on1`: the IC50 is 19300 nM in assay [1] and more than 1000 nM in assay [2].

Turning to `Cc1cc(/C=C2/CCCN(C)C2)on1`, the IC50 is 5760 nM in assay [1] and more than 1000 nM in assay [2].

In the case of `Cc1cc(/C=C2/CN3CCCC2C3)on1` (configuration not stated), the figures for the concentration for half-maximal inhibition (IC50) in assay [1] and in assay [2] were 1570 nM and 53 nM, respectively.

Consider `CCc1cc(/C=C2/CN3CCC2CC3)on1`, for which the IC50 in assay [1] is 867 nM; in assay [2], more than 1000 nM.

`Cc1cnoc1/C=C1\CN2CCC1C2` (configuration not stated): the IC50 in assay [1] was 19 nM; in assay [2], 0.32 nM.

For `C(=C1/CN2CCC1CC2)/c1ccno1`, the IC50 was 312 nM in assay [1] and 1.65 nM in assay [2].
